Sampled rows, rich in hits. Any-hit rate of the full collection: about 1.9%.
MT1-MMP act inh – blockers of MT1-MMP proenzyme processing, primary screen, HT1080 RFP-PRO-GFP cells, GFP/RFP fluorescence; Matrix metalloproteinase-14 (Homo sapiens), P50281; GFP/RFP ratio fluorescence, overnight; percent of plate control window, DMSO zero; GFP/RFP ratio change, % at 20 µM; 0.061% of 360,000 active; AID 651647, 2012;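 active = GFP/RFP ratio change of at least 30% with cell ATP level not reduced by more than half and red fluorescence within 50% of control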
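system = RFP-PRO-GFP reporter HT1080 cells | dosing = 20 µM single dose, 1% DMSO | timing = overnight cell settling, then overnight compound exposure, 37 °C, 5% CO2 | read-out basis = GFP/RFP fluorescence ratio | controls = DMSO and RFP-L50D-GFP cell wells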
PG9 binder – binders of HIV-1 gp120 antibody PG9, primary screen, biochemical, TR-FRET. 0.43% of 360,000 active. AID 624416, 2012. inhibition, % at 6.7 µM. TR-FRET gp120-PG9 antibody binding; in the data active = inhibition above about 8.5%
SKN-1 block – suppressors of acrylamide-induced Pgst-4::GFP reporter in worms, primary screen, SKN-1 inhibitor project, whole organism, uHTS, GFP/RFP fluorescence ratio, strain VP596; C. elegans VP596 Pgst-4::GFP/RFP ratio, 24 h; inhibition, % at 21.8 µM; 0.49% of 360,000 active; AID 624304, 2012;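 active = interference check ratio from 0.5 to 1.5 plus GFP to RFP signal ratio inhibition reaching or exceeding a fixed threshold, cut at about 30% in these data, passing the limit was not always enough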
NR1D1 modulator – modulators of Rev-erb alpha DNA binding, primary screen, biochemical, FITC-DNA, fluorescence polarization, uHTS; Nuclear receptor subfamily 1 group D member 1 (Homo sapiens), P20393; Rev-erbα–FITC-DNA binding, 90 min; activity, % at 10 µM; 0.79% of 370,000 active;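 active = activity above about 14%, limit read from the data; passing the limit was not always enough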;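 also: 0% = DMSO wells with 35 nM protein and 100% = DMSO wells with 750 nM protein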
Target sequence (P20393 whole entry, looked up): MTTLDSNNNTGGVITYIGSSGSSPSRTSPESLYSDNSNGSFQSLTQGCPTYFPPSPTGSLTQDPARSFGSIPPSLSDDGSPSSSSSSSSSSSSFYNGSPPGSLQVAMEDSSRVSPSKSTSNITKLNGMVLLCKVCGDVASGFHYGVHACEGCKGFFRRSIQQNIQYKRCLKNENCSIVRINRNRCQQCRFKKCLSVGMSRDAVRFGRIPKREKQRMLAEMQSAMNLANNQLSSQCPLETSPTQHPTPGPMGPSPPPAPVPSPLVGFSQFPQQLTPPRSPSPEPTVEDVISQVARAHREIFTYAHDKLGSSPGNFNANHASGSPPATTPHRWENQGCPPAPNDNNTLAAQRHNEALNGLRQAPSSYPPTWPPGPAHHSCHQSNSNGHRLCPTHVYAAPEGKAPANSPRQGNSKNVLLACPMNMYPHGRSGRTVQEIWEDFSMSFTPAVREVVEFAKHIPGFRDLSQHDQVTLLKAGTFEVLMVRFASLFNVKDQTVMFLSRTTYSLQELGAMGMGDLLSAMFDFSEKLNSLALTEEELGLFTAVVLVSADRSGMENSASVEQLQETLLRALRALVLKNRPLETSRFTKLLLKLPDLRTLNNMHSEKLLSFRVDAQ
NR2E3 ag-1 – inhibitors of NR2E3-RetCOR corepressor binding, primary screen, NR2E3 agonist project, biochemical, TR-FRET, GST-NR2E3, biotin-RetCOR. Photoreceptor-specific nuclear receptor (Homo sapiens), Q9Y5X4. 0.12% of 320,000 active. 1536-well. inhibition of corepressor binding, % at 4.78 µM. AID 2300, 2010;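 active = percent inhibition above the cutoff of mean plus 3 SD of all tested compounds, set per screening campaign, cut at about 20% in these data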;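 also: 0% = DMSO wells and 100% = biotin wells as full block of FRET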
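System: GST-NR2E3 and biotin-RetCOR proteins; probe or stimulus: 7 nM biotin-RetCOR; doses: compound at 4.8 µM, single dose; schedule: Compound–protein incubation for 5 h at 4 °C; detection: time-resolved FRET; read-out: percent inhibition; controls: biotin wells as high control, 0.6% DMSO wells as low control; format: 1536-well plates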
NR2E3 ag-2 – NR2E3 agonists in two-hybrid cells, primary screen, cell-based, luminescence, CHO-S, Gal4-NCOR/VP16-NR2E3; 0.35% of 360,000 active; AID 602229, 2012; Photoreceptor-specific nuclear receptor (Homo sapiens), Q9Y5X4; luciferase; inhibition of corepressor binding, % at 3.98 µM;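 active = inhibition above the mean of all tested compounds plus 3 SD, cut at about 70% in these data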;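 also: 0% = DMSO with NR2E3 transfected cells and 100% = cells lacking NR2E3 construct; higher means lower luciferase signal from less NR2E3 corepressor binding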
NR2E3 ag confirm – NR2E3 agonist confirmation in cells, cell-based, luminescence, CHO-S two-hybrid; shares compounds with NR2E3 ag-2; CHO-S mammalian two-hybrid NR2E3-NCOR, luciferase luminescence; inhibition, % at 3.98 µM; 51% of 2,300 active;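 active = average inhibition above a cutoff equal to the mean inhibition of all tested compounds plus one SD, cut at about 70% in these data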;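 also: 0% = DMSO in NR2E3 cells and 100% = DMSO in cells lacking NR2E3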
GAL4-VP16 luc – GAL4-VP16 reporter modulators, confirmation, counter-screen for NR2E3 agonist project, cell-based, luminescence, CHO-S, high throughput; shares compounds with NR2E3 ag-2; CHO-S GAL4-VP16 luciferase reporter; inhibition, % at 3.98 µM; 29% of 2,300 active; AID 624379, 2012;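 active = mean inhibition above a cutoff equal to the average over all tested compounds plus one standard deviation, cut at about 70% in these data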;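 also: luciferase from a UAS reporter driven by GAL4-VP16 transactivation; 0% = DMSO with VP16-transfected cells and 100% = DMSO with cells lacking VP16; higher means less reporter light so more repression of VP16 activity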
Numbers without * were called inactive; / = no result given.

SMILES	MT1-MMP act inh	PG9 binder	SKN-1 block	NR1D1 modulator	NR2E3 ag-1	NR2E3 ag-2	NR2E3 ag confirm	GAL4-VP16 luc
COc1cc(C)c(NC(=O)COc2cccc3c2OC(C)(C)C3)cc1OC	-3.9	/	28.9	/	-3.8	62.3	9.7	40.6
COc1ccc(C[C@@H]2OC3(C=CC(=O)C=C3)O[C@H]2Cc2ccc(OC)cc2)cc1	-13.4	/	-1.4	/	/	96.6*	96.4*	53.8
Cc1ccc(S(=O)(=O)NCc2ccc3c(c2)OCO3)cc1	/	0.7	/	-8.8	/	/	/	/
O=C1C(=O)N(c2nccs2)C(c2ccccc2F)/C1=C(\O)c1ccc2c(c1)OCCO2 (stereo not given)	-39.2	7.9	2.2	-6.4	11.5	93.4*	92.4*	64.1
CCc1ccc(CN(C)C(=O)c2cc(COc3ccc(-n4cncn4)cc3)on2)cc1	1.5	0.9	0.6	-3.6	1.6	80.4*	43.2	44.2
Cc1csc2c(N3CCN(C(=O)NC(C)(C)C)CC3)ncnc12	16.4	-0.5	-0.8	7.4	-0.4	7.6	/	/
NC(=O)C(c1ccccc1)(c1ccccc1)[C@H]1CCN(CCc2ccc3c(c2)CCO3)C1	/	/	/	8.1	/	/	/	/
CN(C)c1ccc(Sc2ccc3nc(N)nc(N)c3c2)cc1	-0.5	-4.3	-8.7	0.0	/	75.8*	36.2	52.4
CCc1nc2ccc(C(=O)NCc3ccc4c(c3)OCO4)cn2c1N(C)CCC(C)C	-2.7	0.7	7.2	-3.3	/	12.0	/	/
CCOC(=O)C1=CCN(S(=O)(=O)c2ccccc2Br)C1c1ccc(Cl)cc1 (stereo not given)	/	0.3	/	-3.2	/	/	/	/
Cc1cccc(CSc2cccc3cccnc23)c1	4.5	0.4	-12.4	13.7	2.6	87.8*	-50.5	-103.8
CC12CCC(O)CC1=CCC1C2CCC2(C)C(c3ccn[nH]3)CCC12 (stereo not given)	-1.7	-0.5	3.0	-6.1	/	82.0*	66.8	57.6
COc1cnc(-c2ccccn2)nc1NC(C)C	-3.0	-1.7	5.3	-3.8	-1.5	67.8	38.2	-23.2
Cc1nc2ccccc2c2c1CC(C(C)(Cl)Br)O2 (stereo not given)	0.5	0.2	13.3	4.0	-2.0	62.2	78.0*	68.4
COC(=O)c1sc(NC(=O)c2ccncc2)nc1C	-0.8	-0.9	21.8	-3.8	2.5	-27.6	/	/
Nn1c(SCC(=O)Nc2ccccc2-c2ccccc2)nnc1-c1cc(-c2ccc(Cl)cc2)n[nH]1	/	/	/	-1.5	/	/	/	/
CC(=O)O[C@@H]1C=C[C@@H](C#Cc2ccc(C(C)(C)C)cc2)O[C@@H]1COC(=O)NCc1ccccc1	/	0.5	/	-5.5	/	/	/	/
c1cn(CCCNc2ncnc3nc[nH]c23)cn1	4.0	1.0	-8.7	4.4	-1.0	0.7	/	/
COC(=O)[C@H](C(C)C)N(CCc1cn(CC2CCCCC2)nn1)S(=O)(=O)c1ccc(F)cc1Br	/	/	/	0.5	/	/	/	/
CC[C@H](CO)Nc1nc(Nc2cccc(Cl)c2)c2ncn(C(C)C)c2n1	-10.0	-0.3	-20.2	1.4	2.6	92.0*	73.9*	65.8
CCCCCN(C(=O)Cc1c(C)n(CCCCC)c2ccccc12)c1ccc(Oc2cccnc2)c(C)c1	/	-1.5	/	3.5	/	/	/	/
Cc1cc(N2CCN(CC(C)(C)O)C[C@@H]2C)ccc1N1CCN(CC(C)(C)O)[C@H](C)C1	/	0.0	/	-0.3	/	/	/	/
COc1ccc(S[C@]2(C(=O)N3CCN(c4ncccn4)CC3)CC(=O)N(C(=O)Nc3ccc(C)c(Cl)c3)[C@@H]2c2ccc(OC)cc2)cc1	/	/	/	0.3	/	/	/	/
COc1ccc(CN(C2CCCC2)S(=O)(=O)c2cc(Br)ccc2Br)c(OC)c1	/	-0.5	/	10.2	/	/	/	/
Cc1ccc(-c2nc3cccnc3o2)cc1NC(=O)COc1ccc(Cl)cc1C	-7.4	3.3	-13.8	11.5	3.7	-2.5	/	/
SMILES	MT1-MMP act inh	PG9 binder	SKN-1 block	NR1D1 modulator	NR2E3 ag-1	NR2E3 ag-2	NR2E3 ag confirm	GAL4-VP16 luc
Cn1cc(SCC(=O)Nc2nc3ccccc3s2)c2ccccc21	3.7	-1.4	-2.2	-5.7	-2.9	47.8	69.4	-0.6
O=C(c1cc(S(=O)(=O)N2CCN(c3ccccc3)CC2)ccc1Cl)N1CCCC(C(F)(F)F)C1 (stereo not given)	7.4	-1.3	3.8	4.6	1.9	81.5*	92.3*	76.3*
O=C1NC(c2ccc(Br)cc2)c2c(-c3ccccc3)n[nH]c21 (stereo not given)	/	1.1	/	1.5	/	/	/	/
O=C1C=CC2(C=C1)O[C@H](Cc1ccccc1)[C@@H](Cc1ccccc1)O2	-12.4	2.2	4.0	3.4	/	100.4*	99.6*	67.6
CCOC(=O)c1c2c(n(-c3ccc(OC)cc3)c1C)C(=O)C(=O)c1ccccc1-2	-17.7	/	18.3	/	/	62.5	29.7	-15.6
COc1ccc(-c2nc(-c3ccccn3)ncc2S(C)(=O)=O)cc1	0.6	-1.5	2.9	-3.1	4.0	-18.9	/	/
Cc1cc(OCC(=O)NCc2cccnc2)c2c(C)c(C)c(=O)oc2c1	-1.0	0.3	14.5	-4.8	1.4	-9.7	/	/
COc1cccc2c1C(=O)c1c(O)c3c(c(O)c1C2=O)C[C@@](O)(C(=O)CO)C[C@@H]3OC1CC(N)C(O)C(C)O1 (stereo not given in full)	-20.2	-12.8	77.2	-12.5	/	-64.9	/	/
CCOC(=O)c1sc(=NC(=O)c2ccco2)n(C)c1C	0.4	1.3	0.2	1.1	3.2	-91.7	/	/
COc1ccc(C(=O)Nc2cnn(Cc3ccc(Cl)cc3)c2)cc1OC	4.3	-0.9	-1.6	0.0	-0.4	63.3	63.3	10.8
COc1ccc2ccccc2c1/C=N/NC(=O)c1sc(N)c(C#N)c1C	4.2	-1.5	0.0	3.3	-0.2	5.7	/	/
CCC(C)Nc1nc(-c2ccccn2)nc2ccccc12 (stereo not given)	18.2	2.7	0.7	-3.4	1.7	99.8*	98.6*	56.1
CCOC(=O)CC[C@H]1CC[C@]2(CCCN(S(C)(=O)=O)C2)O1	/	/	/	1.3	/	/	/	/
